Assay outcomes from PubChem.
Hits are enriched below; roughly 3% of the tested compounds scored in any of these assays.
MEKK2 mut-MEK5 = signal of MEK5 binding to mutant human MEKK2 PB1 domain; bead flow cytometry, Alexa488-MEK5 binding to MEKK2 mutant; percent response, % at 10 µM; 290,000 compounds, 0.35% hits; AID 1530; in the data active = percent response above about 24%, passing the limit was not always enough
MEKK2wt PB1 HTS = raises or lowers MEK5 binding to wildtype human MEKK2 PB1 domain; AID 1531; binding response (% of control), % at 10 µM; 290,000 compounds, 1.1% hits; bead flow cytometry, Alexa488-MEK5 binding to MEKK2 WT; actives lie on both sides; in the data active = binding response below about 67% or above about 130%
MEKK3 PB1 HTS = modulators (inhibitors or enhancers) of MEK5 binding to human MEKK3 PB1 domain. binding response (% of control), % at 10 µM. Q99759. bead-based flow cytometry, Alexa488-MEK5 binding to MEKK3; actives lie on both sides; 0 = blocked by unlabeled MEK5, 100 = vehicle. 290,000 compounds, 1.4% hits;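 active = binding response more than 3 SD above or below the average of its plate-row segment, actives on both sides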;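 also: Alexa488 bead fluorescence after subtracting the streptavidin-only scavenger bead signal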
UBC13 polyUb = inhibitors of human UBC13 polyubiquitin chain formation; 330,000 compounds, 0.47% hits; P61088; inhibition, % at 20 µM; TR-FRET; in the data active = inhibition above about 45%, passing the limit was not always enough
Target sequence (P61088 whole entry, looked up): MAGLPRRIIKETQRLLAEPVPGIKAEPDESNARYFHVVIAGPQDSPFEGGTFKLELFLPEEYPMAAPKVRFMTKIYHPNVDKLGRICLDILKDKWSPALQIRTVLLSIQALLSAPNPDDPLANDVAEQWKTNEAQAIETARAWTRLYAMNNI
Apaf-1 inh = blocks human Apaf-1 apoptosome activity. AID 489030. reconstituted apoptosome caspase-3 activity, DEVD-Rh110 fluorescence. 330,000 compounds, 0.71% hits. inhibition, % at 20 µM; active = inhibition of at least 40% at 20 µM;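 also: plate controls were DMSO wells for no effect and DEVD-CHO caspase inhibitor wells for full effect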
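Medium: Hepes buffer, pH 7.5 / System: biochemical Apaf-1 apoptosome reconstitution / Measured by: Rh110 fluorescence, excitation 480 nm, emission 540 nm / Times: compound with Apaf-1, dATP, procaspase-3 30 min, then 50 min reaction, room temperature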
UCH37 inh = human UCH37 deubiquitinating enzyme inhibition; Q9Y5K5; purified proteasome/UCH37, Ub-AMC cleavage fluorescence; inhibition, % (concentration not given with the values); 330,000 compounds, 0.33% hits; AID 588478;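 active = mean inhibition over replicate wells above about 20%, limit read from the data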;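 also: 0% = compound-free wells with enzyme and 100% = wells lacking proteasome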
Target sequence (Q9Y5K5 whole entry, looked up): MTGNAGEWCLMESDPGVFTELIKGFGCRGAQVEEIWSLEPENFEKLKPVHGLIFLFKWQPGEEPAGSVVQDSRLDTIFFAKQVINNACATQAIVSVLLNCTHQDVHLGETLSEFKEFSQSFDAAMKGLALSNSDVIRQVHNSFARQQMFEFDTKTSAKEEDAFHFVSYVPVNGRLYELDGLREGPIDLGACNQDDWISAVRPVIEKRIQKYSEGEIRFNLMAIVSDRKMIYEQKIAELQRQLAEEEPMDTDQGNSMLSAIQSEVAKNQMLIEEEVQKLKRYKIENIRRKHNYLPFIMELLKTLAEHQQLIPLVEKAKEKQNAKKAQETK
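Schedule: 30 min plus 25 min, room temperature / Material: human UCH37 within purified proteasomes / Technique: AMC fluorescence intensity at 355/460 nm / Buffer or medium: pH 7.4 Tris-HCl (50 mM) with ovalbumin, ATP-MgCl2, DTT / Controls: wells without proteasome as full block, compound-free enzyme plus substrate as uninhibited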
MEKK2wt confirm = raises or lowers MEK5 binding to wildtype human MEKK2, retest. binding response (% of control), % at 10 µM. 5,900 compounds, 2.4% hits. bead flow cytometry, Alexa488-MEK5 binding to MEKK2 WT; actives lie on both sides. shares compounds with MEKK3 PB1 HTS. AID 1892; in the data active = binding response below about 16% or above about 210%; inactive = in between
MEKK2mut confirm = signal of MEK5 binding to mutant human MEKK2, retest; shares compounds with MEKK3 PB1 HTS; bead flow cytometry, Alexa488-MEK5 binding to MEKK2 mutant; percent response, % at 10 µM; 5,900 compounds, 2% hits; in the data active = percent response mostly above about 71%, no sharp cut-off; inactive = mostly below about 38%;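 also: higher means compound restores mutant binding toward wildtype level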
MEKK3 confirm = confirmation of inhibitors of MEK5 binding to human MEKK3 | shares compounds with MEKK3 PB1 HTS | bead flow cytometry, Alexa488-MEK5 binding to MEKK3; active compounds read low | binding response (% of control), % at 10 µM | 5,900 compounds, 1.8% hits;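 active = binding response below 72% of control, or above a set upper limit, though filed actives all read lower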;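 also: 100% = DMSO only wells and 0% = binding blocked by excess unlabeled MEK5; lower values mean stronger disruption of MEK5 binding to MEKK3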
* marks the source's active call; other numbers are inactive results; / = no result shown; ! = not confirmed by another sample; [ ] = another dose, or the depositor's remark.

SMILES	MEKK2 mut-MEK5	MEKK2wt PB1 HTS	MEKK3 PB1 HTS	UBC13 polyUb	Apaf-1 inh	UCH37 inh	MEKK2wt confirm	MEKK2mut confirm	MEKK3 confirm
CCOCCCNC(=O)C(NC(=O)c1ccc2c(c1)OCO2)c1ccc(OC)cc1 (stereo not given)	8	107	104	-1	-7	4	/	/	/
COC(=O)c1ccc2[nH]c(CO)c(-c3ccccc3)c2c1	0	98	102	21	10	2	/	/	/
COc1ccc(-n2ccnc2SCC(=O)NCc2ccc(F)cc2)c(OC)c1	-7	102	102	19	-7	2	/	/	/
O=C(COC(=O)c1ccc[n+]([O-])c1)Nc1ccc([N+](=O)[O-])cc1Cl	/	/	/	-8	-5	4	/	/	/
COc1ccccc1C(=O)COC(=O)/C=C/c1ccccc1	4	99	101	-3	11	1	/	/	/
Cc1ccc(C(C)C)c(OCCCNCc2cccnc2)c1	3	109	100	18	3	6	/	/	/
CCc1ccc(NC(=O)CSc2nnc(CNC(=O)c3c(F)cccc3Cl)o2)cc1	-24	3.0*[inhibitor]	3.0*[inhibitor]	1	2	-1	104	3	101
COC(=O)c1ccc(CSc2nnc(Nc3cccc(OC)c3)s2)o1	4	107	97	7	8	5	/	/	/
CCN(CC)c1ccc2cc(-c3nnc(-c4ccccc4)o3)c(=O)oc2c1	-3	60*[inhibitor]	89	9	23	-12	75	-14	94
O=C(/C=C/c1cn(CC(O)CN2CCCCC2)c2ccccc12)c1cccs1 (stereo not given)	7	118	105	/	/	2	/	/	/
Cc1c(NC(=O)CN2C(=O)NC(C)(c3ccccc3)C2=O)c(=O)n(-c2ccccc2)n1C (stereo not given)	0	103	140*	-1	-9	4	105	0	99
C=Cn1cc[n+](CC(=O)C(C)(C)C)c1	2	107	137*	8	-13	2	106	10	106
CN(c1c[nH]c(=O)[nH]c1=O)C1CCCCC1	-13	72	69*[inhibitor]	-7	0	/	102	0	99
O=c1cc(-c2ccc3c(c2)OCCO3)oc2ccc(Cl)cc12	0	104	137*	16	-1	-42	96	1	100
O=[N+]([O-])c1cc([N+](=O)[O-])c2nonc2c1Nc1ccccc1O	16	106	106	-79	31	13	/	/	/
Cc1ccc(OCC(O)Cn2c(=N)n(Cc3ccccc3)c3ccccc32)cc1 (stereo not given)	6	140*	106	19	2	3	120	8	99
COc1ccc(CNS(=O)(=O)c2ccc3c(c2)CCN3C(=O)C2CC2)cc1	1	106	107	-4	-23	3	/	/	/
CNC(=O)/C(=C\c1ccco1)NC(=O)c1ccco1	7	107	107	-1	-13	3	/	/	/
O=C1NC(=Nc2ccccc2)/C(=C/c2ccco2)S1	-1	100	132*	-20	22	6	99	-3	102
COc1cccc(/C=N/NC(=O)CCCc2ccc(OC)c(C)c2)c1	1	110	156*	7	23	/	102	2	104
CC(C)CCNC(=S)Nc1ccc([N+](=O)[O-])cc1	0	106	129*	14	-15	5	104	-7	101
COc1ccc(NC(=O)c2cc([N+](=O)[O-])ccc2N2CCN(C)CC2)cc1	-10	85	89	2	1	9	/	/	/
CN1CCN(Cc2nc3ccccc3c(=O)n2Cc2nc(-c3ccc4ccccc4c3)cs2)CC1	51*	195*	108	/	/	7	153	25	104
CCc1nc2ccc(C(=O)NCCCN3CCN(c4ccccc4F)CC3)cc2nc1CC	19	137*	107	5	10	1	145	31	104
O=C(COC(=O)c1ccccc1Br)NCc1cccs1	/	/	/	-2	12	3	/	/	/
SMILES	MEKK2 mut-MEK5	MEKK2wt PB1 HTS	MEKK3 PB1 HTS	UBC13 polyUb	Apaf-1 inh	UCH37 inh	MEKK2wt confirm	MEKK2mut confirm	MEKK3 confirm
Cc1cccc(NC(=O)/C(C#N)=C/c2ccc(Sc3ccccc3)o2)c1C	-1	99	128*	1	12	-5	99	0	104
CC(=O)c1c(C)n([O-])c2cc(F)c(F)cc2[n+]1=O	-28	-12*	71*[inhibitor]	-1	1	8	100	2	100
CS(=O)(=O)N1N=C(c2ccco2)CC1c1ccccc1Cl (stereo not given)	5	100	106	-3	1	6	/	/	/
CCOC(=O)c1c(-c2ccccc2)csc1NC(=O)CCN1C(=O)c2ccccc2C1=O	-7	97	94	4	9	-1	/	/	/
Cc1c(C)[n+](=O)c(-c2ccc(Br)cc2)c(C)n1[O-]	-7	47*[inhibitor]	50*[inhibitor]	0	-8	1	94	-9	98
CC(=O)N=c1c(C#N)cc2c(=O)n3ccccc3nc2n1Cc1ccccc1	1	105	135*	-4	8	-169	114	14	91
O=C(/C=C/c1cn(CC(O)CN2CCCCC2)c2ccccc12)c1ccccc1 (stereo not given)	16	141*	98	/	/	-2	160	37	107
O=C(NCC1CCCO1)C(c1ccncc1)N(Cc1ccc(F)cc1)C(=O)CN1C(=O)c2ccccc2S1(=O)=O (stereo not given)	1	106	108	8	-6	-1	/	/	/
O=C(NCc1nc(-c2ccc(C(F)(F)F)cc2)no1)Nc1ccc(F)cc1F	29	117	131*	2	-17	5	95	-9	99
CN(C)CCNc1ncnc2oc(-c3ccccc3)c(-c3ccccc3)c12	17	122	109	5	12	-24	/	/	/
COc1ccc(C(c2nnnn2CC2CCCO2)N2CCN(c3cccc(C)c3C)CC2)cc1 (stereo not given)	15	116	122*	2	16	4	106	2	107
C/C(=N\NS(=O)(=O)c1ccccc1)c1ccc2c(c1)OCCO2	3	104	106	4	2	/	/	/	/
Cc1cc(SCc2ccc(F)cc2)nc(=O)[nH]1	-3	99	101	-10	-3	3	/	/	/
